According to ChEMBL document CHEMBL4823277, “Novel chalcone-conjugated, multi-flexible end-group coumarin thiazole hybrids as potential antibacterial repressors against methicillin-resistant Staphylococcus aureus” (Eur J Med Chem, 2021):
≈ marks a conversion by molar mass, not a printed value. Calls of active or inactive are those of the source. The rule behind the calls is not given here.

Experiments:
Pseudomonas aeruginosa [1] = assay: Antibacterial activity against Pseudomonas aeruginosa ATCC 27853 by microbroth dilution method; type: functional
DNA [2] = assay: Binding affinity to methicillin-resistant Staphylococcus aureus DNA assessed as maximum absorption peak at 260 nm by UV-vis spectroscopy; type: nucleic-acid assay
Pseudomonas aeruginosa [3] = assay: Antibacterial activity against Pseudomonas aeruginosa by microbroth dilution method; type: functional
Staphylococcus aureus [4] = assay: Antibacterial activity against Staphylococcus aureus by microbroth dilution method; type: functional
Escherichia coli [5] = assay: Additive antibacterial activity against Escherichia coli assessed as fractional inhibitory concentration index in presence of norfloxacin; type: functional
Staphylococcus aureus [6] = assay: Synergistic antibacterial activity against methicillin resistant Staphylococcus aureus N315 assessed as fractional inhibitory concentration index in presence of norfloxacin; type: functional
RAW264.7 = assay: Cytotoxicity against mouse RAW264.7 cells assessed as effect on cell viability up to 500 ug/ml by MTT assay; type: cell-based; settings: dose <=500 µg/ml
Method in brief: (§1)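 MTT viability assay on human hepatocyte LO2 cells and RAW 264.7 cells. The test hybrid was applied over a rising concentration series up to 500. The read-out was the percentage of living cells.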

Klebsiella pneumoniae [7] = assay: Additive antibacterial activity against Klebsiella pneumoniae assessed as fractional inhibitory concentration index in presence of norfloxacin; type: functional
Klebsiella pneumoniae [8] = assay: Antibacterial activity against Klebsiella pneumonia by microbroth dilution method; type: functional
L02 = assay: Cytotoxicity against human L02 cells assessed as effect on cell viability up to 500 ug/ml by MTT assay; type: cell-based; settings: dose <=500 µg/ml; method in brief: as §1
DNA [9] = assay: Binding affinity to methicillin-resistant Staphylococcus aureus DNA assessed as decrease in absorption of compound-DNA complex by UV-vis spectroscopy; type: nucleic-acid assay
Staphylococcus aureus [10] = assay: Antibacterial activity against Staphylococcus aureus ATCC 25923 by microbroth dilution method; type: functional
Enterococcus faecalis [11] = assay: Indifferent antibacterial activity against Enterococcus faecalis assessed as fractional inhibitory concentration index in presence of norfloxacin; type: functional
Acinetobacter baumannii = assay: Antibacterial activity against Acinetobacter baumannii by microbroth dilution method; type: functional
Klebsiella pneumoniae [12] = assay: Potentiation of norfloxacin-induced antibacterial activity against Klebsiella pneumoniae assessed as norfloxacin MIC; type: functional
DNA [13] = assay: Binding affinity to methicillin-resistant Staphylococcus aureus DNA assessed as compound-DNA interaction causing DNA replication blockage by neutral red uptake assay; type: nucleic-acid assay
Staphylococcus aureus [14] = assay: Antibacterial activity against methicillin-resistant Staphylococcus aureus N315 by microbroth dilution method; type: functional
Method in brief: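 Minimum inhibitory concentration against MRSA N315 determined by micro broth dilution in microdilution plates.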

Enterococcus faecalis [15] = assay: Potentiation of norfloxacin-induced antibacterial activity against Enterococcus faecalis assessed as norfloxacin MIC; type: functional
Staphylococcus aureus [16] = assay: Antibacterial activity against Staphylococcus aureus ATCC 29213 by microbroth dilution method; type: functional
Staphylococcus aureus [17] = assay: Bactericidal activity against methicillin-resistant Staphylococcus aureus assessed as decrease in viable cells at 4 times MIC measured after 2 hrs by time kill assay; type: functional
Method in brief: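 Time-kill kinetics against MRSA at 4 × MIC. Viable cells were counted as CFU/mL over time, including the 2 h point.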

Escherichia coli [18] = assay: Antibacterial activity against Escherichia coli by microbroth dilution method; type: functional
Escherichia coli [19] = assay: Antibacterial activity against Escherichia coli ATCC 25922 by microbroth dilution method; type: functional
Enterococcus faecalis [20] = assay: Antibacterial activity against Enterococcus faecalis by microbroth dilution method; type: functional
Cell membrane = assay: Induction of membrane permeabilization in methicillin resistant Staphylococcus aureus at 12 times MIC measured after 60 mins by propidium iodide staining based fluorescence assay
Method in brief: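 PI–DNA fluorescence intensity was followed over time up to and beyond 60 min, compared with an untreated control.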

Escherichia coli [21] = assay: Potentiation of norfloxacin-induced antibacterial activity against Escherichia coli assessed as norfloxacin MIC; type: functional
Staphylococcus aureus [22] = assay: Antibacterial activity against methicillin-resistant Staphylococcus aureus up to 50 ug/ml measured after 7 passages by resistance development assay; type: functional, organism-based; settings: dose microg/ml <=50

SMILES | MIC (Pseudomonas aeruginosa [1]) | MIC (Pseudomonas aeruginosa [3]) | MIC (Staphylococcus aureus [4]) | MIC (Klebsiella pneumoniae [8]) | MIC (Staphylococcus aureus [10]) | MIC (Acinetobacter baumannii) | MIC (Staphylococcus aureus [14]) | MIC (Staphylococcus aureus [16]) | MIC (Escherichia coli [18]) | MIC (Escherichia coli [19]) | MIC (Enterococcus faecalis [20]) | further results
COc1ccc(/C=C(\Oc2ccc3c(CN(CCO)CCO)cc(=O)oc3c2)C(=O)c2nccs2)cc1 | 244 µM (≈ 128 µg/mL) | 122 µM (≈ 63.8 µg/mL) | 61 µM (≈ 31.9 µg/mL) | 61 µM (≈ 31.9 µg/mL) | 122 µM (≈ 63.8 µg/mL) | 244 µM (≈ 128 µg/mL) | 4 µM (≈ 2.09 µg/mL) | 122 µM (≈ 63.8 µg/mL) | 15 µM (≈ 7.84 µg/mL) | 244 µM (≈ 128 µg/mL) | 61 µM (≈ 31.9 µg/mL) | Activity (DNA [2]): Active; fractional inhibitory concentration index (FICI) (Escherichia coli [5]): 0.51; fractional inhibitory concentration index (FICI) (Staphylococcus aureus [6]): 0.45; Activity (RAW264.7): Non-Toxic; fractional inhibitory concentration index (FICI) (Klebsiella pneumoniae [7]): 0.58; Activity (L02): Non-Toxic; Activity (DNA [9]): Active; fractional inhibitory concentration index (FICI) (Enterococcus faecalis [11]): 1.34; MIC (Klebsiella pneumoniae [12]): 0.953 10^-3mM; Activity (DNA [13]): Active; MIC (Enterococcus faecalis [15]): 1.906 10^-3mM; Activity (Staphylococcus aureus [17]): <10 CFU/ml; Activity (Cell membrane): Active; MIC (Escherichia coli [21]): 0.234 10^-3mM; Activity (Staphylococcus aureus [22]): Active
Cc1ccc2c(/C=C(\Oc3ccc4c(CN(CCO)CCO)cc(=O)oc4c3)C(=O)c3nccs3)c[nH]c2c1 | 59 µM (≈ 32.2 µg/mL) | 117 µM (≈ 63.8 µg/mL) | 29 µM (≈ 15.8 µg/mL) | 235 µM (≈ 128 µg/mL) | 7 µM (≈ 3.82 µg/mL) | 117 µM (≈ 63.8 µg/mL) | 117 µM (≈ 63.8 µg/mL) | 117 µM (≈ 63.8 µg/mL) | 235 µM (≈ 128 µg/mL) | 235 µM (≈ 128 µg/mL) | 15 µM (≈ 8.18 µg/mL) | 
O=C(COc1ccc2c(CN(CCO)CCO)cc(=O)oc2c1)c1nccs1 | 1270 µM (≈ 512 µg/mL) | 633 µM (≈ 256 µg/mL) | 316 µM (≈ 128 µg/mL) | 316 µM (≈ 128 µg/mL) | 633 µM (≈ 256 µg/mL) | 633 µM (≈ 256 µg/mL) | 20 µM (≈ 8.09 µg/mL) | 1270 µM (≈ 512 µg/mL) | 316 µM (≈ 128 µg/mL) | 633 µM (≈ 256 µg/mL) | 316 µM (≈ 128 µg/mL) | 
O=C(/C(=C/c1ccc(F)cc1)Oc1ccc2c(CN(CCO)CCO)cc(=O)oc2c1)c1nccs1 | 251 µM (≈ 128 µg/mL) | 1000 µM (≈ 512 µg/mL) | 125 µM (≈ 63.8 µg/mL) | 251 µM (≈ 128 µg/mL) | 251 µM (≈ 128 µg/mL) | 251 µM (≈ 128 µg/mL) | 125 µM (≈ 63.8 µg/mL) | 251 µM (≈ 128 µg/mL) | 1000 µM (≈ 512 µg/mL) | 251 µM (≈ 128 µg/mL) | 125 µM (≈ 63.8 µg/mL) | 
O=C(/C(=C/c1ccc(Cl)cc1Cl)Oc1ccc2c(CN(CCO)CCO)cc(=O)oc2c1)c1nccs1 | 228 µM (≈ 128 µg/mL) | 114 µM (≈ 64 µg/mL) | 228 µM (≈ 128 µg/mL) | 228 µM (≈ 128 µg/mL) | 456 µM (≈ 256 µg/mL) | 114 µM (≈ 64 µg/mL) | 7 µM (≈ 3.93 µg/mL) | 456 µM (≈ 256 µg/mL) | 228 µM (≈ 128 µg/mL) | 456 µM (≈ 256 µg/mL) | 228 µM (≈ 128 µg/mL) | 
Cc1ccc(/C=C(\Oc2ccc3c(CN(CCO)CCO)cc(=O)oc3c2)C(=O)c2nccs2)cc1 | 505 µM (≈ 256 µg/mL) | 253 µM (≈ 128 µg/mL) | 126 µM (≈ 63.8 µg/mL) | 63 µM (≈ 31.9 µg/mL) | 63 µM (≈ 31.9 µg/mL) | 253 µM (≈ 128 µg/mL) | 63 µM (≈ 31.9 µg/mL) | 126 µM (≈ 63.8 µg/mL) | 16 µM (≈ 8.11 µg/mL) | 126 µM (≈ 63.8 µg/mL) | 63 µM (≈ 31.9 µg/mL) | 
O=C(/C(=C/c1ccccc1Cl)Oc1ccc2c(CN(CCO)CCO)cc(=O)oc2c1)c1nccs1 | 243 µM (≈ 128 µg/mL) | 486 µM (≈ 256 µg/mL) | 121 µM (≈ 63.8 µg/mL) | 972 µM (≈ 512 µg/mL) | 486 µM (≈ 256 µg/mL) | 486 µM (≈ 256 µg/mL) | 61 µM (≈ 32.1 µg/mL) | 486 µM (≈ 256 µg/mL) | 972 µM (≈ 512 µg/mL) | 243 µM (≈ 128 µg/mL) | 121 µM (≈ 63.8 µg/mL) | 
O=C(/C(=C/c1c[nH]c2ccccc12)Oc1ccc2c(CN(CCO)CCO)cc(=O)oc2c1)c1nccs1 | 482 µM (≈ 256 µg/mL) | 241 µM (≈ 128 µg/mL) | 120 µM (≈ 63.8 µg/mL) | 60 µM (≈ 31.9 µg/mL) | 120 µM (≈ 63.8 µg/mL) | 482 µM (≈ 256 µg/mL) | 15 µM (≈ 7.97 µg/mL) | 120 µM (≈ 63.8 µg/mL) | 241 µM (≈ 128 µg/mL) | 241 µM (≈ 128 µg/mL) | 60 µM (≈ 31.9 µg/mL) | 
